Tests used:
[1] = Partition coefficient (logP); format: physicochemical; conditions: octanol/water
How it was run: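 Determined by RP-HPLC. log K = log[(tr − t0)/t0], with t0 the elution time of methanol. log K0 at 0% methanol was obtained by linear regression of log K versus percent methanol, using standards.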

[2] = First order rate constant, k was determined at pH 5.0; format: ADME
How it was run: (§1)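 Buffer hydrolysis at 37 °C in HCl, acetate, phosphate or borate buffers. Methanolic stock was added to preheated buffer in screw-capped tubes, giving about 4×10^-4 M final (1% methanol). Samples were taken at intervals and chromatographed immediately by HPLC. First-order k_obs came from the slope of log % formed albendazole versus time, and t1/2 = 0.693/k_obs.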

[3] = Half life of the in pig liver Esterase; format: ADME, Sus scrofa
How it was run: (§2)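 Pig liver esterase used in place of plasma, at 37 °C with initial 4×10^-4 M (1% methanol). Samples were C18-extracted over time and albendazole formation was tracked by HPLC. k_obs was taken from the slope of log % formed albendazole versus time, and t1/2 = 0.693/k_obs. Mean ± SD.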

[4] = First order rate constant, k was determined in human plasma; format: ADME, cell-free
How it was run: (§3)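 Incubation at 37 °C in 80% human plasma, initial 4×10^-4 M (1% methanol). Plasma samples withdrawn at various times were extracted on a C18 cartridge, and appearance of albendazole was followed by HPLC. First-order k_obs came from the slope of log % formed albendazole versus time, and t1/2 = 0.693/k_obs. Mean ± SD.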

[5] = Half life of the at pH 7.4; format: ADME; how it was run: as §1
[6] = Half life of the in human plasma; format: ADME, cell-free; how it was run: as §3
[7] = First order rate constant, k was determined in pig liver Esterase; format: ADME, tissue-based, Sus scrofa; how it was run: as §2
[8] = Half life of the at pH 5.0; format: ADME; how it was run: as §1
[9] = First order rate constant, k was determined at pH 7.4; format: ADME; how it was run: as §1
[10] = First order rate constant, k was determined at pH 1; format: ADME; how it was run: as §1
[11] = First order rate constant, k was determined at pH 9; format: ADME; how it was run: as §1
[12] = First order rate constant, k was determined at pH 6; format: ADME; how it was run: as §1
[13] = First order rate constant, k was determined at pH 5; format: ADME; how it was run: as §1
[14] = First order rate constant, k was determined at pH 4; format: ADME; how it was run: as §1
[15] = First order rate constant, k was determined at pH 3; format: ADME; how it was run: as §1
[16] = First order rate constant, k was determined at pH 2; format: ADME; how it was run: as §1
[17] = First order rate constant, k was determined at pH 8; format: ADME; how it was run: as §1

Structure (SMILES)	logP [1]	k [2]	half-life [3] [h]	k [4]	half-life [5] [h]	half-life [6] [h]	k [7]	half-life [8] [h]	also measured
CCCSc1ccc2nc(NC(=O)OC)[nH]c2c1 [ALBENDAZOLE]	3.07								
CCCSc1ccc2nc(NC(=O)OC)n(C(=O)OCC)c2c1	3.19	4.21 10e-3 min-1	0.117	96.33 10e-3 min-1	2	0.12	99.14 10e-3 min-1	2.74	k [9]: 5.78 10e-3 min-1
CCCSc1ccc2c(c1)nc(NC(=O)OC)n2C(=O)CCC	3.92								
CCCSc1ccc2c(c1)nc(NC(=O)OC)n2C(=O)OCC	3.92	2.19 10e-3 min-1	0.115	83.29 10e-3 min-1	2.02	0.139	100.14 10e-3 min-1	5.27	k [9]: 5.73 10e-3 min-1
CCCSc1ccc2c(c1)nc(NC(=O)OC)n2C(=O)CC	3.17								
CCCSc1ccc2c(c1)nc(NC(=O)OC)n2C(C)=O	2.82								
CCCSc1ccc2c(c1)nc(NC(=O)OC)n2COC(=O)c1ccc(N)cc1.Cl	2.91	3.01 10e-3 min-1	0.755	12.43 10e-3 min-1	2.05	0.929	15.29 10e-3 min-1	3.84	k [10]: 0.3203 min⁻¹; k [11]: 8 min⁻¹; k [12]: 0.0036 min⁻¹; k [13]: 0.003 min⁻¹; k [14]: 0.0087 min⁻¹; k [15]: 0.0323 min⁻¹; k [16]: 0.2826 min⁻¹; k [17]: 1.8066 min⁻¹

Reference: ChEMBL document CHEMBL1134075, “Synthesis and hydrolytic stability studies of albendazole carrier prodrugs” (Bioorg Med Chem Lett, 2001)
